According to publication PMC7359852 (ACS Infectious Diseases, 2020):
Where two headings read alike, the source gives them in different places.

Experiments:
[1] = tested on: adult S. mansoni; experiment: Viability of adult S. mansoni worms in vitro, microscopic viability score; type: cell-based, Schistosoma mansoni; details: for IC50: Table 1, adult worms after 72 h; for adult (%) 0.1 μM: Table 1, 0.1 μM; for adult (%) 0.1 μM / adult (%) 1 μM: effect on adult worms after 72 h; for adult (%) 1 μM: Table 1, 1 μM
In short: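 Adult worms were picked from the hepatic portal and mesenteric veins of mice infected 49 days earlier with 100 cercariae. They were washed in PBS pH 7.4 and held in RPMI 1640 with 5% heat-inactivated FCS and antibiotics at 37 °C, 5% CO2. Worms were exposed to test compound for 72 h, with medium plus 1% DMSO as control. Motility, viability and morphology were scored daily by microscopy at 80×. IC50 used a 3-fold dilution series starting at 1 μM and was computed from the scores.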

[2] = tested on: S. mansoni; experiment: In vivo study in mice harboring a chronic S. mansoni infection; details: single oral dose 10 mg/kg
In short: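 Female NMRI mice (3 weeks old, ca. 20–22 g) were infected subcutaneously with about 100 S. mansoni cercariae. At day 49 post-infection (adult infection), groups of four received a single oral 10 mg/kg dose of test compound; untreated mice served as controls. Mice were euthanised with CO2 21 days after treatment. Worms were picked, sexed and counted, and worm burden reduction was calculated.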

[3] = tested on: adult S. mansoni; details: read-out: IC50 against adult S. mansoni; cited from earlier work
[4] = tested on: S. mansoni NTS; details: read-out: IC50 against NTS; cited from earlier work
[5] = tested on: S. mansoni; details: cited from earlier work
[6] = tested on: S. mansoni; details: cited from earlier work; remark: listed apart in the source

Compound | IC50 ([1]; Schistosoma mansoni, 72 h) [nM] | adult (%) 0.1 μM [1] [%] | adult (%) 1 μM [1] [%] | IC50 [1] [nM] | further results
C[C@@H]1C[C@H](O)[C@]2(O)O[C@@H]3C[C@@]4(C=O)[C@@H](CC[C@@H]5[C@@H]4CC[C@]4(C)[C@@H](C6=CC(=O)OC6)CC[C@]54O)C[C@H]3O[C@@H]2O1 [5a, Calotropin] | 371 | 22.9 | 97 | – | –
C[C@@H]1C[C@@]2(NCCS2)[C@]2(O)O[C@@H]3C[C@@]4(C=O)[C@@H](CC[C@@H]5[C@@H]4CC[C@]4(C)[C@@H](C6=CC(=O)OC6)CC[C@]54O)C[C@H]3O[C@@H]2O1 [5aa, Voruscharin] | – | 31.3 | 98 | 137 | –
C[C@@H]1C[C@H](O)[C@]2(O)O[C@@H]3C[C@@]4(C)[C@@H](CC[C@@H]5[C@@H]4CC[C@]4(C)[C@@H](C6=CC(=O)OC6)CC[C@]54O)C[C@H]3O[C@@H]2O1 [5f, Gomphoside] | – | 24.4 | 94 | 196 | –
C[C@@H]1C[C@@]2(N=CCS2)[C@]2(O)O[C@@H]3C[C@@]4(C=O)[C@@H](CC[C@@H]5[C@@H]4CC[C@]4(C)[C@@H](C6=CC(=O)OC6)CC[C@]54O)C[C@H]3O[C@@H]2O1 [5z, Uscharin] | 76 | 51 | 100 | – | mean number of worms, MV [2]: 27.7 ± 6.5; mean number of worms, females [2]: 13.0 ± 4.6; mean number of worms, liver, alive [2]: 0.7 ± 1.1; mean number of worms, liver, dead [2]: 0 ± 0; mean number of worms, males [2]: 15.3 ± 3.2; mean number of worms, total [2]: 28.3 ± 7.5; total WBR (worm burden reduction) ([2]; chronic infection): 0%
O=C(C1CCCCC1)N1CC(=O)N2CCc3ccccc3C2C1 (centres unmarked) [praziquantel] | – | – | – | – | IC50 [3]: 100 nM; IC50 [4]: 2200 nM
CC(=O)S[C@@H]1CC2=CC(=O)CC[C@]2(C)[C@H]2CC[C@@]3(C)[C@@H](CC[C@@]34CCC(=O)O4)[C@H]12 [spironolactone] | – | – | – | – | in vitro activity against S. mansoni [5]: 7.2 µM; in vivo activity [6]: moderate
